Source: PubChem BioAssay (Johns Hopkins Ion Channel Center)
Shown are actives, neighbours in structure and some others; about 3.7% of the full set was active somewhere.
hERG rescue: hERG rescue from dofetilide block, primary screen, cell-based, CHO-hERG, FluxOR thallium flux, dofetilide IC70; Voltage-gated inwardly rectifying potassium channel KCNH2 (Homo sapiens), Q12809; dofetilide IC70 present; activation (rescue from dofetilide block), less the hit threshold, % at 10 µM; actives 0.51% (n = 310,000);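 active = activation above the mean of controls blocked by dofetilide plus 5 SD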;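 also: thallium influx through hERG after potassium depolarization seen as dye fluorescence rise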
KCNQ1 inh: inhibitors of human KCNQ1 channel, primary screen, cell-based, thallium flux, high-throughput. Potassium voltage-gated channel subfamily KQT member 1 (Homo sapiens), P51787. CHO-K1 KCNQ1, FluxOR thallium flux fluorescence; stronger effect = higher value. B-score at 10 µM. actives 1.3% (n = 310,000). AID 2642, 2010;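 active = compounds whose thallium flux B-score, printed positive for inhibition, exceeds three library SD while starting fluorescence stays within three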;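 also: channel opened by potassium depolarization with thallium stimulus after 20 min compound exposure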
KCNQ1 pot: potentiators or activators of KCNQ1 channel, primary screen, cell-based, thallium flux, high-throughput; B-score at 10 µM; CHO-K1 KCNQ1, thallium flux FluxOR fluorescence; stronger effect = higher value; actives 0.35% (n = 310,000); Potassium voltage-gated channel subfamily KQT member 1 (Homo sapiens), P51787;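 active = fluorescence ratio B-score, a plate-corrected score, at least three library SD, with initial intensity B-score within 5 SD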
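assay system = CHO-K1 cells stably expressing KCNQ1 | medium = assay buffer, equal DMSO in all wells | timing = 37 °C overnight plating, 90-min dark dye load, 20-min compound pretreatment | measured by = kinetic FluxOR thallium fluorescence, 10-s 1-Hz baseline, 110-s post-stimulus read | measure = fluorescence change relative to baseline, converted to B score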
KCNK9 inh: KCNK9 potassium channel inhibitors, primary screen, HEK293 cells, thallium flux. FluxOR thallium flux fluorescence; stronger effect = lower value. Potassium channel subfamily K member 9 (Homo sapiens), Q9NPC2. B-score at 10 µM. actives 1.2% (n = 310,000);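 active = ratio B-score over 3 SD below the library mean, with starting fluorescence within 5 SD of its mean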;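 also: negative B-score means less thallium flux so channel inhibition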
KCNK3 inh: human KCNK3 channel inhibitors, primary screen, CHO cells, FluxOR thallium flux, B-score. Potassium channel subfamily K member 3 (Homo sapiens), O14649. FluxOR fluorescence; stronger effect = lower value. B-score at 10 µM. actives 0.84% (n = 340,000). AID 602410, 2012;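 active = B-score under library mean minus 4 SD, starting fluorescence ratio at most library mean plus 5 SD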;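 also: more negative B-score means stronger inhibition of thallium flux through KCNK3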
Kir21 inh: inhibitors of mouse Kir2.1 inward-rectifier potassium channel. actives 0.85% (n = 310,000). AID 1672, 2009. HEK293-Kir2.1, FluxOR thallium flux fluorescence; stronger effect = lower value. Inward rectifier potassium channel 2 (Mus musculus), P35561. B-score at 10 µM;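 active = fluorescence ratio B-score at or below minus 3 SD of library scores, with starting-brightness B-score within 2 SD, cut at about -4.2 in these data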;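 also: channel flux triggered by added potassium and thallium sulfate stimulus; B-score of peak minus minimum fluorescence over baseline after thallium stimulus; more negative B-score means stronger Kir2.1 block with less thallium influx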
KCNK9 block conf: KCNK9 potassium channel inhibitors, confirmation, HEK293 cells, thallium flux, duplicate; actives 43% (n = 4,900); shares compounds with KCNK9 inh; inhibition, % at 10 µM; FluxOR thallium flux fluorescence;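 active = thallium signal inhibited by more than 5 SD of the compound-free buffer control wells, on both duplicate plates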;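 also: 0% = assay buffer control wells without compound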
Kir2-1 spec: mouse Kir2.1 channel inhibition, confirmation, selectivity assay for KCNK9 modulator project, cell-based, HEK293, thallium flux. inhibition, % at 10 µM. actives 4% (n = 4,900). AID 492993, 2010. Kir2.1 cells, FluxOR thallium flux fluorescence. shares compounds with KCNK9 inh;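 active = thallium signal drop more than 5 SD beyond the mean of the no-compound control wells, seen in both duplicate plates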;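 also: signal is fluorescence rise after thallium addition divided by baseline fluorescence; plate controls were assay buffer only for no effect and full block by chlorpromazine control for full effect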
KCNK9 uninduced: thallium flux in non-induced HEK293 cells, confirmation, counter-screen for KCNK9 inhibitor project, cell-based, second counter screen, non-induced KCNK9-HEK293; shares compounds with KCNK9 inh; FluxOR thallium flux; inhibition, % at 10 µM; actives 40% (n = 4,900);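 active = thallium signal drop beyond 5 SD of the untreated control mean, on both duplicate plates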;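 also: plate controls were buffer only IC0 wells for no effect and SID17386958 at its maximal inhibitory level for full effect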
KCNK3 inh conf: retest of human KCNK3 channel inhibitors, confirmation, CHO cells, FluxOR thallium flux, triplicate; shares compounds with KCNK3 inh; FluxOR fluorescence; 0% buffer, 100% carvedilol maximal block; ratio percent of control, % at 10 µM; AID 651638, 2012; actives 99% (n = 2,400);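 active = ratio percent of control, averaged over triplicates, above buffer control mean plus 5 SD, cut at about 64% in these data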;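 also: ratio is the fluorescence rise from min to max over baseline after thallium stimulus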
KCNK3 uninduced: thallium flux inhibition in non-induced cells, primary screen, counter-screen for KCNK3 inhibitor project, cell-based, non-induced KCNK3 line, FluxOR thallium, triplicate. shares compounds with KCNK3 inh. non-induced KCNK3 parental cells; stronger effect = lower value. thallium flux ratio (lower = more inhibition) at 10 µM. actives 40% (n = 2,400). AID 651747, 2012;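 active = thallium flux ratio, averaged over three wells, more than 5 SD below the buffer control mean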;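 also: host cells are CHO cells without KCNK3 induction; ratio is peak minus trough fluorescence over baseline then normalized to buffer controls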
Active calls of the source: *; i = inactive; · = no result shown.

SMILES	hERG rescue	KCNQ1 inh	KCNQ1 pot	KCNK9 inh	KCNK3 inh	Kir21 inh	KCNK9 block conf	Kir2-1 spec	KCNK9 uninduced	KCNK3 inh conf	KCNK3 uninduced
COC(=O)C1=C(C)N=C2SC(C)C(=O)N2C1c1cccc(F)c1 (stereo not drawn)	-7	i	i	-13*	-12*	-1.9	74%*	i	50%*	102*	i
Cc1cc(C)c2nc(C)cc(N/N=C/c3ccc(O)cc3)c2c1	-36	10*	i	-15*	-12*	-10*	72%*	36%*	i	135*	0.12*
CN1CCN(CCCNC(=O)c2ccc(/C=C3/Sc4ccccc4N(Cc4cccc(Cl)c4)C3=O)cc2)CC1	-20	11*	i	-7.1*	-9.4*	1.1	·	·	·	118*	i
CCOC(=O)CC(=O)CSc1nc2c(sc(=S)n2-c2ccc(OCC)cc2)c(=O)[nH]1	-9	i	i	i	i	-0.43	·	·	·	·	·
Cc1ccc(CSCC(=O)Nc2ccccc2F)cc1	-16	i	i	i	i	-0.27	i	i	i	·	·
Cc1cccc(N2CCN(C(=O)CCC(=O)N3CC(C)Oc4ccc(C)cc43)CC2C)c1 (stereo not drawn)	-13	i	i	i	i	0.83	i	i	i	·	·
CC(C)=CCOc1ccc2ccc(=O)oc2c1	-6	i	i	-12*	-9.2*	0.47	37%*	i	34%*	119*	i
O=C(NCc1ccc2c(c1)OCO2)c1ccc(-c2ccc(Cl)cc2)o1	-6	i	i	-8.6*	-8.9*	-0.44	27%*	i	26%*	140*	0.12*
COc1ccccc1/C=C(/CC(=O)NCc1ccc2c(c1)OCO2)c1nc2ccccc2s1	-6	i	i	-12*	-9.3*	0.38	56%*	i	29%*	125*	0.14*
CC(C)(C)c1ccc(CSc2nnc(-c3ccccn3)n2Cc2ccco2)cc1	-16	i	i	-11*	i	-1.1	66%*	42%*	40%*	126*	0.14*
C=Cc1ccc(Cn2nc(-c3ccccc3)ccc2=O)cc1	-13	i	i	i	i	0.92	·	·	·	·	·
Nc1nc(C23CC4CC(CC(C4)C2)C3)[nH]c(=O)n1	-5	i	i	i	i	-0.3	·	·	·	·	·
CN(C)/C=N/c1nc(-c2ccc3c(c2)OCO3)cs1	-4	i	i	i	i	-1.1	·	·	·	·	·
CN(C)/C=N/c1nc(-c2ccc3ccccc3c2)cs1	-7	i	i	i	i	1.2	i	i	i	·	·
